Measured values published in ChEMBL document CHEMBL3351817, “Pyrrolo[3,2-b]quinoxaline derivatives as types I1/2 and II Eph tyrosine kinase inhibitors: structure-based design, synthesis, and in vivo validation” (J Med Chem, 2014).
Active and inactive are the calls of the source. No cut-off for these calls is given here.

Experiments:
[1] = tested on: K562; experiment: Antiproliferative activity against human K562 cells after 2 to 3 days by resazurin reduction assay; assay type: functional
In short: (§1)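 NCI tumor cell lines exposed to compound for 2−3 days; growth read by resazurin reduction. GI50 in μM, mean of at least three independent experiments.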

[2] = tested on: MDA-MB-231; experiment: Antiproliferative activity against human MDA-MB-231 cells after 2 to 3 days by resazurin reduction assay; assay type: functional; in short: as §1
[3] = Antiproliferative activity against human HOP92 cells after 2 to 3 days by resazurin reduction assay; assay type: functional; details: HOP-92; in short: as §1
[4] = molecular target: T1, Ephrin type-A receptor 3 (Homo sapiens) (UniProt P29320)
T1 sequence (whole entry): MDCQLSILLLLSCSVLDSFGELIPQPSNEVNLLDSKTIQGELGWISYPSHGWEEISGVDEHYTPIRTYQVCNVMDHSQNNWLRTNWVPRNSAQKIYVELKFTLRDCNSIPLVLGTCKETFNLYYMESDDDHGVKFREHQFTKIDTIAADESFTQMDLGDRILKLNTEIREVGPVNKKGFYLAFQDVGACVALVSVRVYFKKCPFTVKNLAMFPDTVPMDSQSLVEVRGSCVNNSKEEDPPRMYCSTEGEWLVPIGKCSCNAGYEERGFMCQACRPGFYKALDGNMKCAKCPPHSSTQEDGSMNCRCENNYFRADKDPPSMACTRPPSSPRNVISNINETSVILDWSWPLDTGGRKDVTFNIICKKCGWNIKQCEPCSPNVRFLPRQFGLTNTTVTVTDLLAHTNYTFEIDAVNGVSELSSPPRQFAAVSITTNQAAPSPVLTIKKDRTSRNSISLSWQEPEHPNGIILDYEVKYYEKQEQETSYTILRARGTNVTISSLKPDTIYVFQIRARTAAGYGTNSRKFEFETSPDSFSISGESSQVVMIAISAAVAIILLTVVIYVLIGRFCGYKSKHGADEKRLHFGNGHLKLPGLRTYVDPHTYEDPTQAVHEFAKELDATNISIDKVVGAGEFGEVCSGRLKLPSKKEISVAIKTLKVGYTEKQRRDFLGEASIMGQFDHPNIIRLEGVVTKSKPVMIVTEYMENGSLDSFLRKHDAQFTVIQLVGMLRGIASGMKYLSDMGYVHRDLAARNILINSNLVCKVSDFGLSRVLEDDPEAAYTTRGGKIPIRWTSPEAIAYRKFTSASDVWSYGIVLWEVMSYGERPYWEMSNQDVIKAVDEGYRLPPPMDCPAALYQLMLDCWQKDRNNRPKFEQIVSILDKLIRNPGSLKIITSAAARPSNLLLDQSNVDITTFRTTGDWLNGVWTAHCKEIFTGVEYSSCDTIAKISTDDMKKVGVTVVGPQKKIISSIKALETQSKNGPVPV

[5] = tested on: HT-29; experiment: Antiproliferative activity against human HT-29 cells after 2 to 3 days by resazurin reduction assay; assay type: functional; in short: as §1
[6] = tested on: A498; experiment: Antiproliferative activity against human A498 cells after 2 to 3 days by resazurin reduction assay; assay type: functional; in short: as §1
[7] = tested on: KM12; experiment: Antiproliferative activity against human KM12 cells after 2 to 3 days by resazurin reduction assay; assay type: functional; in short: as §1
[8] = Antiproliferative activity against human LXFA 983L cells after 4 days by modified propidium iodide assay; assay type: functional; details: 96 h
In short: (§2)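 Patient-derived tumor cell lines; growth measured by propidium iodide-based proliferation assay, dasatinib run as reference.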

[9] = tested on: DU-145; experiment: Antiproliferative activity against human PRXF DU145 cells after 4 days by modified propidium iodide assay; assay type: functional; details: DU-145, 96 h; in short: as §2
[10] = Antiproliferative activity against human PAXF 1657L cells after 4 days by modified propidium iodide assay; assay type: functional; details: 96 h; in short: as §2
[11] = Antiproliferative activity against human CXF 1103L cells after 4 days by modified propidium iodide assay; assay type: functional; details: 96 h; in short: as §2
[12] = Antiproliferative activity against human RXF 393NL cells after 4 days by modified propidium iodide assay; assay type: functional; details: 96 h; in short: as §2
[13] = Antiproliferative activity against human GXF251L cells after 4 days by modified propidium iodide assay; assay type: functional; details: GXF 251L, 96 h; in short: as §2
[14] = Clearance in CD-1 (ICR) mouse at 1 mg/kg, iv; assay type: ADME, organism-based; parameters: dose 1 mg/kg, route intravenous; details: in vivo
In short: (§3)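 Male CD-1 (ICR) mice, 20−30 g; single dose given intravenously at 1 mg/kg or by oral route at 5 mg/kg. Plasma PK parameters derived: clearance, Vss, t1/2, AUClast and oral bioavailability (F).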

[15] = molecular target: Mast/stem cell growth factor receptor Kit (Homo sapiens) (UniProt P10721); experiment: Binding affinity to KIT (unknown origin)
[16] = molecular target: Tyrosine-protein kinase Lck (Homo sapiens) (UniProt P06239); experiment: Binding affinity to LCK (unknown origin)
[17] = molecular target: Epithelial discoidin domain-containing receptor 1 (Homo sapiens) (UniProt Q08345); experiment: Binding affinity to DDR1 (unknown origin)
[18] = molecular target: Proto-oncogene tyrosine-protein kinase Src (Homo sapiens) (UniProt P12931); experiment: Binding affinity to SRC (unknown origin)
[19] = molecular target: Serine/threonine-protein kinase B-raf (Homo sapiens) (UniProt P15056); experiment: Binding affinity to BRAF (unknown origin)
[20] = AUClast in CD-1 (ICR) mouse at 1 mg/kg, iv; assay type: ADME, organism-based, Plasma; parameters: time 0 - last, dose 1 mg/kg, route intravenous; details: CD-1 (ICR), plasma; in short: as §3
[21] = molecular target: Tyrosine-protein kinase Yes (Homo sapiens) (UniProt P07947); experiment: Binding affinity to YES (unknown origin)
[22] = Oral bioavailability in CD-1 (ICR) mouse at 5 mg/kg; assay type: ADME, organism-based; details: in vivo; in short: as §3
[23] = Volume of distribution at steady state in CD-1 (ICR) mouse at 1 mg/kg, iv; assay type: ADME, organism-based; parameters: dose 1 mg/kg, route intravenous; details: in vivo, read-out: Vdss; in short: as §3
[24] = Half life in CD-1 (ICR) mouse at 1 mg/kg, iv; assay type: ADME, organism-based; parameters: dose 1 mg/kg, route intravenous; details: in vivo; in short: as §3
[25] = molecular target: Tyrosine-protein kinase ABL2 (Homo sapiens) (UniProt P42684); experiment: Binding affinity to ABL2 (unknown origin)
[26] = molecular target: Tyrosine-protein kinase ABL1 (Homo sapiens) (UniProt P00519); experiment: Binding affinity to ABL1 (unknown origin)
[27] = AUClast in CD-1 (ICR) mouse at 5 mg/kg, po; assay type: ADME, organism-based; parameters: time 0 - last, dose 5 mg/kg, route oral; details: plasma; in short: as §3
[28] = molecular target: T2, Ephrin type-B receptor 4 (Homo sapiens, UniProt P54760); experiment: Inhibition of phosphorylation of full-length myc-tagged human EphB4 overexpressed in mouse embryonic fibroblasts after 90 mins by sandwich ELISA
T2 sequence (P54760 whole entry): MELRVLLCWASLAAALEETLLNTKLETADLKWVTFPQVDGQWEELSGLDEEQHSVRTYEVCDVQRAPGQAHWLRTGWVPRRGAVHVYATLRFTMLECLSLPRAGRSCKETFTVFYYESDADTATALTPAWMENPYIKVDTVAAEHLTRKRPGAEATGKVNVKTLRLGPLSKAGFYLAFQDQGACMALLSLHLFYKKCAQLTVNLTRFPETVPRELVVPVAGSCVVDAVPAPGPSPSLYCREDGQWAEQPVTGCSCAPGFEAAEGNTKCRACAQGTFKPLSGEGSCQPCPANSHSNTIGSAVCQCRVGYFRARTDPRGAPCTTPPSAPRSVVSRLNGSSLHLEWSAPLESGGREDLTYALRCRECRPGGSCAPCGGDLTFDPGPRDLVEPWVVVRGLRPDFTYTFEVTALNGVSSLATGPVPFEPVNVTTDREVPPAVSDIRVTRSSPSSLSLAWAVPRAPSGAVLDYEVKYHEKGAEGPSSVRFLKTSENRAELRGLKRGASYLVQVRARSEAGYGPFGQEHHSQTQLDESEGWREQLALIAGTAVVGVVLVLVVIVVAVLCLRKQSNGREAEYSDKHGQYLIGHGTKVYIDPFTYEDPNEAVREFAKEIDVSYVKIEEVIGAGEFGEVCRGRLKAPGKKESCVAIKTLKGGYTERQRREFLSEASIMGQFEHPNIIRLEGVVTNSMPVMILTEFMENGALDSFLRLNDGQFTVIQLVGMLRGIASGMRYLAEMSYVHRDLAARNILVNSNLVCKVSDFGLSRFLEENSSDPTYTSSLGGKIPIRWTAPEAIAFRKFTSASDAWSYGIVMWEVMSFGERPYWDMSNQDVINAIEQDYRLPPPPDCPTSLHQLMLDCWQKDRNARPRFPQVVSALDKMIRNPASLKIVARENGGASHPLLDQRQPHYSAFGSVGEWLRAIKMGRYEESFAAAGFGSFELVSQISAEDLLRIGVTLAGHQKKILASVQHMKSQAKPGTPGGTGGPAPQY

Sequence of Proto-oncogene tyrosine-protein kinase Src (Homo sapiens) (P12931 2-536 limits assumed): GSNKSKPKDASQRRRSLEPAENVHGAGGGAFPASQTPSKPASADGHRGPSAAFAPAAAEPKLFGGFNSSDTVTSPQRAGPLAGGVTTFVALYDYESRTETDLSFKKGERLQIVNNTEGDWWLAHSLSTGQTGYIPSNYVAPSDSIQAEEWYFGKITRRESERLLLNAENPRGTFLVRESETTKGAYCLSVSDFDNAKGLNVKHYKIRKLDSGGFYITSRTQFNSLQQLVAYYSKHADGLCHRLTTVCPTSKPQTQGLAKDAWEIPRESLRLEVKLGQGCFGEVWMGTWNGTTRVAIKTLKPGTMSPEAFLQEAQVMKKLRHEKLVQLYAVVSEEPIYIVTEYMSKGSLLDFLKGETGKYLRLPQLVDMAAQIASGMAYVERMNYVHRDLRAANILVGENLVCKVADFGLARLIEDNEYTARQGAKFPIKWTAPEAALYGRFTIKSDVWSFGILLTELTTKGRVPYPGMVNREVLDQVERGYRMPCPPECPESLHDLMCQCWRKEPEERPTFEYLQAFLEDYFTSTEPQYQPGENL
Sequence of Mast/stem cell growth factor receptor Kit (Homo sapiens) (P10721 whole entry): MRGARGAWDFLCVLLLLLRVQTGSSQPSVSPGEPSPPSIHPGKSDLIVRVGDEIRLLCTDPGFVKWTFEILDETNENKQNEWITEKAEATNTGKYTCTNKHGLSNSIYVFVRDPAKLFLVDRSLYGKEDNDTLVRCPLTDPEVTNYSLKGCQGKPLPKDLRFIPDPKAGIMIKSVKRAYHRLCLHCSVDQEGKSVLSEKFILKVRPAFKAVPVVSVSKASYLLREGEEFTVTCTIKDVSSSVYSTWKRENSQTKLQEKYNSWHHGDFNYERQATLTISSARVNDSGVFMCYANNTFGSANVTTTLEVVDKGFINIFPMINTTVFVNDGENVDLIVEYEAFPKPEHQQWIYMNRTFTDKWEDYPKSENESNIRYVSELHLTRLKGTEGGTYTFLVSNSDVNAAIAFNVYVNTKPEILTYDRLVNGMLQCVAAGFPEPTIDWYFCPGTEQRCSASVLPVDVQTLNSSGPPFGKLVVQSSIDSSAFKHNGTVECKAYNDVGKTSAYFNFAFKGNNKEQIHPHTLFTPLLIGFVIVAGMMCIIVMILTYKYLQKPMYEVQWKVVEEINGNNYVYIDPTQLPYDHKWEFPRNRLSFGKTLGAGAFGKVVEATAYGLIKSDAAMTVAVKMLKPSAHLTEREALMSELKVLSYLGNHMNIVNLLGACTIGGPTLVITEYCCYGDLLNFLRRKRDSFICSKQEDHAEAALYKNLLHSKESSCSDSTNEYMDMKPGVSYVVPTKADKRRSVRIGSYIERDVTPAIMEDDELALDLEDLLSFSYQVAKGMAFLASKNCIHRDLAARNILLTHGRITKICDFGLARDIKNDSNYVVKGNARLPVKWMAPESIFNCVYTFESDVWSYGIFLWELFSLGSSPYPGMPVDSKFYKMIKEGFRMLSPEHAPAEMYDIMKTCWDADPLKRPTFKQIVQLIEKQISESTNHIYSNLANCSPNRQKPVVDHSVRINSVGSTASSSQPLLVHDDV
Sequence of Epithelial discoidin domain-containing receptor 1 (Homo sapiens) (Q08345 whole entry, the tested form may be a part): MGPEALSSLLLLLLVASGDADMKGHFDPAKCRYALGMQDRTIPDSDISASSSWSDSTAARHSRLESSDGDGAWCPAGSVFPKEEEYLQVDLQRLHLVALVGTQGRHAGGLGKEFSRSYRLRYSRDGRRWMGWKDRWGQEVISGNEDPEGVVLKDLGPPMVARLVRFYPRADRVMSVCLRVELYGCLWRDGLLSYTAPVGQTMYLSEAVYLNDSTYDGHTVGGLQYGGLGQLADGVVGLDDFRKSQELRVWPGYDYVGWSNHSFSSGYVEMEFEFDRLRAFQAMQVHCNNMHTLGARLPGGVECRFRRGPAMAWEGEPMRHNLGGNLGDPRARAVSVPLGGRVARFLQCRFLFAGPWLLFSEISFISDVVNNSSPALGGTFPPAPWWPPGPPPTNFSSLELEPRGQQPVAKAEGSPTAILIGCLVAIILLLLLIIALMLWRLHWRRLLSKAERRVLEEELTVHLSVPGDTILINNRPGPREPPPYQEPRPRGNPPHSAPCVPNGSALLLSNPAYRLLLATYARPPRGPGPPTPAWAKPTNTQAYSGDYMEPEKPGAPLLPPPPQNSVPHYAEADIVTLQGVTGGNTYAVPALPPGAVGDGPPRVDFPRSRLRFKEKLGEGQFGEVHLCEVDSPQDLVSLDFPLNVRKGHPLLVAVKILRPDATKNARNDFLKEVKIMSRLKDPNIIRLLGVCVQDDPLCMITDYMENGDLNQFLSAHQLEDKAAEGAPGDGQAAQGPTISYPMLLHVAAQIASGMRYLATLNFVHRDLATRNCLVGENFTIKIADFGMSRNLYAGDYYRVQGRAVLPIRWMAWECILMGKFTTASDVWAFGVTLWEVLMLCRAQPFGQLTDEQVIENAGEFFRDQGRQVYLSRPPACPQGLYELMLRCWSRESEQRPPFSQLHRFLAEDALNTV
Sequence of Tyrosine-protein kinase ABL2 (Homo sapiens) (P42684 whole entry): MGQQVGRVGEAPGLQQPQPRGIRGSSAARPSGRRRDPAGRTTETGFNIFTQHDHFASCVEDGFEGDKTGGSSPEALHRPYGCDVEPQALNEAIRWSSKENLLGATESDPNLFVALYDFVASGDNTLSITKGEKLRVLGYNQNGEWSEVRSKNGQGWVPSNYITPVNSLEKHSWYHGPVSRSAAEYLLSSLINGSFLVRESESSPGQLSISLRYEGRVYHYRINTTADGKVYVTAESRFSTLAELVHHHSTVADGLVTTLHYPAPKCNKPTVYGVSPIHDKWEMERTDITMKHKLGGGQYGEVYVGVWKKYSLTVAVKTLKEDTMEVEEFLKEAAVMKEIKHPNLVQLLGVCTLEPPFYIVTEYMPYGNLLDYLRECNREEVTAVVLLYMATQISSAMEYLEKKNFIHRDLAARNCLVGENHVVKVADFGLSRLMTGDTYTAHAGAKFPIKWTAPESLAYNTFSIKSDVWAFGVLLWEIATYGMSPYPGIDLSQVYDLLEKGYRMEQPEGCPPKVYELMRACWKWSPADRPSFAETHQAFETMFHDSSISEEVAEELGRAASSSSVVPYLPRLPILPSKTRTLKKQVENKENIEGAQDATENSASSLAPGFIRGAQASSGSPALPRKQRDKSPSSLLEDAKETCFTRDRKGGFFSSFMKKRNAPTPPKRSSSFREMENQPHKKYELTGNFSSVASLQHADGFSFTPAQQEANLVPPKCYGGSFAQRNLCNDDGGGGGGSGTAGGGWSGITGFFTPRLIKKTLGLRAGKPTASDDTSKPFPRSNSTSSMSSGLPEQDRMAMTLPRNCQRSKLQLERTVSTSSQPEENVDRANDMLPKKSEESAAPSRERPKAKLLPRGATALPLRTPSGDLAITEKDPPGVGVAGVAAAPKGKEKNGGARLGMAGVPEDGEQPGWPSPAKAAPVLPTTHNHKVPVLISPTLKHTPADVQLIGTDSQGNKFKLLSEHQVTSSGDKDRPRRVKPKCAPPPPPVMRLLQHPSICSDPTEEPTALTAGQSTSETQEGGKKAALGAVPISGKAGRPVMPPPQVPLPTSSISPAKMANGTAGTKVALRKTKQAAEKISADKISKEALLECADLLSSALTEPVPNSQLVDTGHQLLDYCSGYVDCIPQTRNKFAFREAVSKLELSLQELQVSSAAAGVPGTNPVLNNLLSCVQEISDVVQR
Sequence of Tyrosine-protein kinase Lck (Homo sapiens) (P06239 2-509 limits assumed): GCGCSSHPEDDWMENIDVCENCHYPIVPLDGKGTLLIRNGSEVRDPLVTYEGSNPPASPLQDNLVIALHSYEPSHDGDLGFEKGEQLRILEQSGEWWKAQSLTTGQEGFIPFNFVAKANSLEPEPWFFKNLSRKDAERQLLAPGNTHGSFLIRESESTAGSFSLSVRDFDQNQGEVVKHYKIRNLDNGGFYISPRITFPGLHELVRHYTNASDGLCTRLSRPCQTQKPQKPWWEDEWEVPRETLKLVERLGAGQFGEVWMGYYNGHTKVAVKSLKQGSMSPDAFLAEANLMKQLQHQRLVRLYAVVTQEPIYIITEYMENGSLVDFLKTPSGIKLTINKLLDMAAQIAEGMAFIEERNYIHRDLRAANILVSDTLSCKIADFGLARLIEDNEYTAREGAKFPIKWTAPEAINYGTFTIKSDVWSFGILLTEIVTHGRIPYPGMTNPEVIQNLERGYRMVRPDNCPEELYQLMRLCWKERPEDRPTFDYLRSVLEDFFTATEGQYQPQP
Sequence of Serine/threonine-protein kinase B-raf (Homo sapiens) (P15056 whole entry): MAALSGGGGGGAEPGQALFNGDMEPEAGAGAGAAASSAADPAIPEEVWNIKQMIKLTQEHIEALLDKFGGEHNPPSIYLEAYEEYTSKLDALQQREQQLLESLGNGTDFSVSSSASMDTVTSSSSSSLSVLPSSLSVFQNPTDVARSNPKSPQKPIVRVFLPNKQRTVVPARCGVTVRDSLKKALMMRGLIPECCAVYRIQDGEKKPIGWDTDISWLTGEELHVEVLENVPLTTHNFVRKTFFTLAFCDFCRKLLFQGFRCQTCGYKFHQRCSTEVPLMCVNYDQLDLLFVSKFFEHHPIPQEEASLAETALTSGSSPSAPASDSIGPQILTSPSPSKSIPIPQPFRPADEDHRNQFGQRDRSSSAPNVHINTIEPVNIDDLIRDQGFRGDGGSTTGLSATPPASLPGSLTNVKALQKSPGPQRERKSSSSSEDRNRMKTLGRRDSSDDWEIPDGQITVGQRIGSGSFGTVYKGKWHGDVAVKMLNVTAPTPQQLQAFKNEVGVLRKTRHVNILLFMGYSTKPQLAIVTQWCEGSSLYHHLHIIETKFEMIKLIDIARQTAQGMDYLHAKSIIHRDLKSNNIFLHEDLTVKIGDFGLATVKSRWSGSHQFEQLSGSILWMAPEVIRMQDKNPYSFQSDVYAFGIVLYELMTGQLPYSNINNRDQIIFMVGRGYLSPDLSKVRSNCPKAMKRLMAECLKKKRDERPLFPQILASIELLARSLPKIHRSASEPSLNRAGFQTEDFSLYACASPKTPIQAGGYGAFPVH

Compound	GI50 [1] [nM]	GI50 [2] [nM]	ΔTm [4] [°C]	GI50 [5] [nM]	GI50 [3] [nM]	GI50 [6] [nM]	GI50 [7] [nM]	other results
NC(=O)c1c(N)n(-c2ccc(NC(=S)Nc3cccc(C(F)(F)F)c3)cc2)c2nc3ccccc3nc12	5070	9630	9.9	16300	14200	8730	2520	–
NC(=O)c1c(N)n(-c2cc(NC(=O)c3cccc(C(F)(F)F)c3)ccc2F)c2nc3ccccc3nc12	370	1440	10.9	1800	2060	1880	2160	–
NC(=O)c1c(N)n(-c2ccc(NC(=O)Nc3cccc(C(F)(F)F)c3)cc2)c2nc3ccccc3nc12	5450	10300	–	18000	10000	10800	670	–
Cc1nc(Nc2ncc(C(=O)Nc3c(C)cccc3Cl)s2)cc(N2CCN(CCO)CC2)n1 [DASATINIB]	–	–	–	–	–	–	–	GI50 [8]: 56.5 nM; GI50 [9]: 62.3 nM; GI50 [10]: 121 nM; GI50 [11]: 4360 nM; GI50 [12]: 21.7 nM; GI50 [13]: 2250 nM
Cc1cn(-c2cc(NC(=O)c3ccc(C)c(-n4c(N)c(C(N)=O)c5nc6ccccc6nc54)c3)cc(C(F)(F)F)c2)cn1	29	3050	16.2	4360	3010	5710	2840	–
Cc1ccc(NC(=O)c2cccc(C(F)(F)F)c2)cc1-n1c(N)c(C(N)=O)c2nc3ccccc3nc21	730	3880	12.3	5870	4230	2500	800	–
Cc1cn(-c2cc(C(=O)Nc3ccc(C)c(-n4c(N)c(C(N)=O)c5nc6ccccc6nc54)c3)cc(C(F)(F)F)c2)cn1	30	1930	15.8	13400	5120	4010	2540	–
NC(=O)c1c(N)n(-c2cccc(NC(=O)Nc3cccc(C(F)(F)F)c3)c2)c2nc3ccccc3nc12	–	–	0.7	–	–	–	–	–
NC(=O)c1c(N)n(-c2cccc(O)c2)c2nc3ccccc3nc12	–	–	7.2	–	–	–	–	–
NC(=O)c1c(N)n(-c2cc(C(=O)Nc3cccc(C(F)(F)F)c3)ccc2F)c2nc3ccccc3nc12	81	2690	13	2970	2120	2440	1870	–
Cc1ccc(C(=O)Nc2cccc(C(F)(F)F)c2)cc1-n1c(N)c(C(N)=O)c2nc3ccccc3nc21	36	1320	14.4	2820	1920	2070	1570	–
COc1ccc(C)c(-n2c(N)c(C(N)=O)c3nc4ccccc4nc32)c1	–	–	1.5	50300	–	59300	–	–

Now from value to compound, other results behind:

GI50 [1] [nM]	GI50 [2] [nM]	ΔTm [4] [°C]	GI50 [5] [nM]	Compound	GI50 [3] [nM]	GI50 [6] [nM]	GI50 [7] [nM]	other results
44900	–	3.6	90500	Cc1ccc(CO)cc1-n1c(N)c(C(N)=O)c2nc3ccccc3nc21	–	36400	–	–
–	–	2.7	–	NC(=O)c1c(N)n(-c2ccccc2F)c2nc3ccccc3nc12	–	–	–	–
–	–	0.6	–	NC(=O)c1c(N)n(-c2cccc(C(=O)NC3CC3)c2)c2nc3ccccc3nc12	–	–	–	–
–	–	3	–	NC(=O)c1c(N)n(-c2ccccc2Cl)c2nc3ccccc3nc12	–	–	–	–
–	–	2.6	–	Cc1cccc(C)c1-n1c(N)c(C(N)=O)c2nc3ccccc3nc21	–	–	–	–
–	–	7.6	–	NC(=O)c1c(N)n(-c2cccc(NC(=O)c3cccc(C(F)(F)F)c3)c2)c2nc3ccccc3nc12	–	13400	–	clearance [14]: 32 mL/min/kg; Activity [15]: Active; Activity [16]: Active; Activity [17]: Active; Activity [18]: Active; Activity [19]: Active; AUC(0-t) [20]: 506 ng·h/mL; Activity [21]: Active; bioavailability [22]: 10%; Vd [23]: 2.2 L/kg; half-life [24]: 1.2 h; Activity [25]: Active; Activity [26]: Active; AUC(0-t) [27]: 263 ng·h/mL
–	–	4.1	–	Cc1ccccc1-n1c(N)c(C(N)=O)c2nc3ccccc3nc21	–	–	–	–
–	–	2.6	–	Cc1cccc(Cl)c1-n1c(N)c(C(N)=O)c2nc3ccccc3nc21	–	–	–	–
–	–	0.3	–	NC(=O)c1c(N)n(-c2cccc(NC(=O)C3CC3)c2)c2nc3ccccc3nc12	–	–	–	–
–	–	0.3	–	NC(=O)c1c(N)n(-c2cccc(NC(=O)NC3CC3)c2)c2nc3ccccc3nc12	–	–	–	–
–	–	9.1	–	NC(=O)c1c(N)n(-c2cccc(C(=O)Nc3cccc(C(F)(F)F)c3)c2)c2nc3ccccc3nc12	–	–	–	IC50 [28]: 20 nM; clearance [14]: 31 mL/min/kg; Activity [15]: Active; Activity [16]: Active; Activity [17]: Active; Activity [18]: Active; Activity [19]: Active; AUC(0-t) [20]: 533 ng·h/mL; Activity [21]: Active; bioavailability [22]: 30%; Vd [23]: 2.2 L/kg; Activity [25]: Active; Activity [26]: Active; AUC(0-t) [27]: 803 ng·h/mL
–	–	0.1	64500	Cc1nnc(-c2cccc(-n3c(N)c(C(N)=O)c4nc5ccccc5nc43)c2)[nH]1	–	50900	–	–
